Bioassay records as filed in PubChem BioAssay.
eIF4E-4G inh = eIF4E–eIF4G protein interaction inhibitors, primary screen, biochemical, uHTS, TR-FRET, eIF4GI fragment; TR-FRET eIF4E-eIF4GI(517-606) binding, 2 h; inhibition, % at 21.7 µM; actives 0.37% (n = 220,000);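 also: 0% = full FRET control wells and 100% = background wells lacking eIF4GI fragment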
14-3-3 Bad PPI = inhibitors of 14-3-3 zeta/Bad binding, primary screen, biochemical, TR-FRET, bovine 14-3-3 zeta; actives 0.71% (n = 220,000); inhibition, % at 21.7 µM; TR-FRET 14-3-3zeta/Dy647-pBad peptide displacement, 1 h; 14-3-3 protein zeta/delta (Bos taurus), P63103;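 active = inhibition above about 70%, limit read from the data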;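 also: 0% = full 14-3-3 plus peptide FRET controls and 100% = background without 14-3-3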
EBV gp42 inh = Epstein-Barr virus gp42 inhibitors, primary screen, biochemical, uHTS, fluorescence polarization. Glycoprotein 42 (Epstein-Barr virus (strain AG876)), Q1HVG2. actives 0.42% (n = 220,000). Fluorescence polarization binding assay, mP read-out. inhibition, % (tested at 21.74 µM); in the data active = inhibition above about 50%
Target sequence (Q1HVG2 whole entry, looked up): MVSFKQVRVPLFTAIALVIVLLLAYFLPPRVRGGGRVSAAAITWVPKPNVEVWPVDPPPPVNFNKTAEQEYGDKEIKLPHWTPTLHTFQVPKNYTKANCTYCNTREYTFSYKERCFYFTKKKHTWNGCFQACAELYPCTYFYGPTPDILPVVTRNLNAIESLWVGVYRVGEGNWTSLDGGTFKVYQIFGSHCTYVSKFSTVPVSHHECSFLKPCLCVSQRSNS
WT yeast gro inh = growth inhibition of WT strain, primary screen, mitochondrial fusion inhibitor project, WT and mutant strains, chemical genetic. mitochondrial fusion phenotypic screen. inhibition, % at 10 µM. actives 2.1% (n = 190,000). AID 1362, 2008; in the data active = inhibition above about 58%; tested in S. cerevisiae
RBBP9 inh = human RBBP9 inhibitors, primary screen, biochemical, fluorescence polarization, FP-Rh probe, HTS. inhibition, % at 7.94 µM. recombinant RBBP9. actives 0.2% (n = 220,000);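 active = inhibition above the campaign mean of all tested compounds plus 3 SD, cut at about 14% in these data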;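 also: plate controls were DMSO wells with RBBP9 for no effect and wells lacking RBBP9 protein for full effect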
Target sequence (O75884 whole entry, looked up): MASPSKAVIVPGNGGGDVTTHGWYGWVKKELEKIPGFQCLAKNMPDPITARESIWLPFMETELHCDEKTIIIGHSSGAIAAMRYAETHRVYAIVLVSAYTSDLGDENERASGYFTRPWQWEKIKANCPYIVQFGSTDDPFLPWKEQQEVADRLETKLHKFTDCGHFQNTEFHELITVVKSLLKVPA
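Measured by – fluorescence polarization · Test system – RBBP9 protein · Input – 2.5 µM RBBP9 dispensing solution, before mixing · Measure – percent inhibition from mP, scaled between DMSO and no-protein wells · Benchmarks – DMSO-treated enzyme wells and wells lacking RBBP9 · Times – preincubation 30 min plus labeling 45 min at 25 °C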
NCF1 inh = p47phox/p22phox peptide binding inhibitors, primary screen, biochemical, uHTS, NADPH oxidase regulatory subunit; actives 0.53% (n = 220,000); inhibition, % at 24.7 µM; fluorescence polarization, 2 h; AID 1274, 2008; Neutrophil cytosol factor 1 (Homo sapiens), P14598;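 also: 0% = p47phox with labelled peptide and 100% = labelled peptide alone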
Starred values were filed as active, the others as inactive; x = not tested or not shown; [ ] = another dose, or the depositor's remark. Rows were chosen to be rich in hits. Some 3.7% of all compounds tested hit in one or more screens of this group.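 The calls were made as follows, unless noted: active = inhibition above about 30% (limit read from the data); inactive = the rest.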

SMILES	eIF4E-4G inh	14-3-3 Bad PPI	EBV gp42 inh	WT yeast gro inh	RBBP9 inh	NCF1 inh
NC(=S)N/N=C/c1ccc(-c2ccc(Cl)c(Cl)c2)o1	3	-10	-14	69*	1	-15
COc1ccc(N(C(=O)Cc2cccs2)C(C(=O)NC2CCCCC2)c2cccn2C)cc1 (configuration not stated)	-3	90*	3	8	-6	-6
CCOc1ccc(NS(=O)(=O)c2cnc(Cl)c(Cl)c2)cc1	2	6	2	71*	-10	2
Cc1ccc(C)c(NC(=S)N(Cc2ccco2)C(C)c2cccs2)c1 (configuration not stated)	1	-11	0	69*	1	-12
Cc1nc(NCCOc2ccccc2)sc1C(=O)Nc1ccccc1	-2	5	-2	x	-3	-5
CCOC(=O)CSc1n[nH]c(-c2cccnc2)n1	-11	-2	-10	95*	-5	3
Cc1cc(OCCCCCn2ccnc2)cc(C)c1Cl	6	-7	5	47	-9	-6
Cc1cc(N2CCN(c3ccccc3)CC2)n2cc(-c3ccccc3)nc2n1	1	4	-3	29	4	-2
CC(=O)Nc1nc(S(=O)(=O)c2ccc(C)cc2)c(Cl)s1	-2	4	-17	-31	0	-9
CCOC(=O)c1sc(Nc2nc(OC)cc(OC)n2)nc1C	0	-3	-12	15	-5	x
CN(CCc1cn[nH]c1)Cc1nc(Cc2ccccc2)no1	3	-4	6	-2	1	19
Oc1c(C=NCc2ccc(F)cc2)[nH]c2ccc(Br)c(Cl)c12	-5	0	-55	x	-8	-7
CCc1cc(C(=O)O)c(NC(=O)c2cc(OC)c(OC)c(OC)c2)s1	-2	-8	-10	20	-4	-15
CC(/C=C1\SC(=S)N(CC(=O)O)C1=O)=C\c1ccccc1	-4	1	-10	x	-1	-5
O=C(Nc1ccc(-c2nc3ccccc3[nH]2)cc1)C1CCCO1 (configuration not stated)	-5	4	-13	69*	-9	-1
Cc1ccsc1C(=O)NCCC(c1ccccc1)c1ccccc1	0	11	4	67*	-8	1
C/C(=N\Nc1nc2c(s1)CCCC2)c1ccc(Cl)cc1	3	69	-13	72*	2	-24
COc1cc(NC(=O)C(C)C)ccc1NC(=O)c1ccco1	6	-2	-16	47	-2	125*
COc1ccc(CNC(=S)N/N=C(\C)c2ccc(OC)cc2)cc1	-1	-7	0	x	-6	-13
COCCCNc1nc2ccccc2nc1NS(=O)(=O)c1ccc(C)cc1C	4	8	-4	x	-1	3
CCc1ccc(OCc2nnc(SCCN3CCOCC3)n2C)cc1	-5	85*	2	5	7	8
Cc1ccc(C2C3CN(C(C)C)CC=C3C(C#N)=C(N)C2(C#N)C#N)cc1 (configuration not stated)	-7	0	89*	4	x	-23
Cc1ccc(-n2nnnc2SCc2nc3sc(C)c(C)c3c(=O)[nH]2)cc1	-2	11	-97	-8	-4	-83
CCCCCOc1ccc(CSCCNC(=S)Nc2ccccc2)cc1	-5	-5	-6	68*	-1	-30
O=C(O)/C(=C\C(=O)c1ccccc1)Nc1ccccc1	1	5	-11	x	-5	-8
SMILES	eIF4E-4G inh	14-3-3 Bad PPI	EBV gp42 inh	WT yeast gro inh	RBBP9 inh	NCF1 inh
CCN(Cc1ccncc1)C(=O)c1ccc2c(c1)S(=O)(=O)c1ccccc1C2=O	1	-4	3	-2	2	-9
O=C(N=Nc1c(O)[nH]c2ccccc12)c1cccs1	-10	-20	-6	12	-5	-14
Cc1ccc(C2=CC(C)(c3ccc(C)cc3)Nc3nc(C(F)(F)F)nn32)cc1 (configuration not stated)	7	-9	-29	71*	3	-3
CCOc1ccccc1N1CCN(Cc2ccc(Br)s2)CC1	2	76*	-23	-19	-10	13
O=C(O)Cn1c(-c2cscn2)nc2ccccc21	8	72*	-17	-2	-8	-3
CC(=O)N1N=C(C)CC1c1ccc(O)cc1 (configuration not stated)	-8	-15	9	-3	-7	-7
CNC(=S)NN(c1ccccc1)c1ccccc1	4	-10	84*	13	-6	-11
O=C(Nc1ccc(CN2CCOCC2)cc1)c1ccc(-c2cccc(Cl)c2)o1	5	32	-20	54	-11	-25
COc1ccc(/C=N/NC(=S)NC2CCS(=O)(=O)C2)cc1 (configuration not stated)	-6	-4	-5	-7	3	8
Cc1ccc(NC(=O)CN2C(=O)N/C(=C/c3cc(C)n(-c4ccc(C(=O)O)cc4)c3C)C2=O)cc1	27	19	29	-8	2	-36
COc1ccc(-c2ccc(-c3nc4c(c(=O)[nH]c(=O)n4Cc4ccccc4)n3C)o2)c([N+](=O)[O-])c1	7	51	8	31	-12	55*
Cc1ccc(OC(C)C(=O)N(Cc2cccs2)C2CCS(=O)(=O)C2)cc1C (configuration not stated)	-2	-1	-13	x	-4	-1
O=P(OC1CCCCC1)(OC1CCCCC1)C(O)c1c(Cl)cccc1Cl (configuration not stated)	1	5	-8	71*	-2	-8
Cc1noc(C)c1COc1ccc(C(=O)Nc2cccnc2)cc1	9	79*	-21	-3	-5	15
COc1cc(C2C3=C(Nc4nc(N)[nH]c(=O)c42)c2ccccc2C3=O)ccc1O (configuration not stated)	1	5	13	x	3	-20
COc1ccccc1/C(C)=N/NC(=S)NCc1ccccc1	0	-23	-5	65*	-5	-10
COc1cc2c(cc1Cl)C(=O)C(F)(c1ccccc1)C(=O)N2 (configuration not stated)	2	1	-6	x	-4	-3
CC(=O)N(C)C1=C(O)c2ccccc2C(=O)C1=O	-4	70*	-5	-11	-4	5
